Hits are enriched below; roughly 2.4% of the tested compounds scored in any of these assays.
MC4R antag cAMP – human MC4R antagonism in cAMP assay | P32245 | MC4R-expressing cells, MTII-stimulated cAMP, LANCE TR-FRET | inhibition, % at 6.5 µM | hit rate 0.48% among 360,000 | AID 540295;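 active = inhibition above its plate's cutoff, the mean of tested wells on that plate plus 3 SD, cut at about 29% in these data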
Target sequence (P32245 whole entry, looked up): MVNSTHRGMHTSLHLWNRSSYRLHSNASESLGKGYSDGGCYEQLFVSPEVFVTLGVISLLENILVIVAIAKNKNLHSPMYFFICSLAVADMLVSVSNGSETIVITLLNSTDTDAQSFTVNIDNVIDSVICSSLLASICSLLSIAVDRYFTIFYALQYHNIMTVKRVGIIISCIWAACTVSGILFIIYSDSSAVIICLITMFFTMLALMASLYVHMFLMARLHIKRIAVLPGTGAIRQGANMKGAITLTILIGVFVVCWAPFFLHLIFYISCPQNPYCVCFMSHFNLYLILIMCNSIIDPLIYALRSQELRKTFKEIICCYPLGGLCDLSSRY
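Material: human MC4R-expressing U2OS cells. Probe or stimulus: Melanotan II challenge. Dosing: 6.5 µM single dose. Times: 30-min compound, 1-h challenge, 1-h detection, room temperature. Technique: TR-FRET with Eu-cAMP and labeled anti-cAMP, 671 nm. Replication: singlicate.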
MOR-DOR ag – OPRM1-OPRD1 heterodimerization agonism | P35372+P41143 | cells, luminescence | activation, % at 9.3 µM | hit rate 0.3% among 340,000 | AID 504326; in the data active = activation above about 18%
HTR5A inv ag – inverse agonist of human HTR5A in OPRM1-OPRD1 counter-screen; P47898; HTR5A cell line, luminescence, inverse agonism; inhibition, % at 9.3 µM; hit rate 0.083% among 340,000; AID 504634; in the data active = inhibition mostly above about 23%, no sharp cut-off; inactive = mostly below about 18%
Target sequence (P47898 whole entry, looked up): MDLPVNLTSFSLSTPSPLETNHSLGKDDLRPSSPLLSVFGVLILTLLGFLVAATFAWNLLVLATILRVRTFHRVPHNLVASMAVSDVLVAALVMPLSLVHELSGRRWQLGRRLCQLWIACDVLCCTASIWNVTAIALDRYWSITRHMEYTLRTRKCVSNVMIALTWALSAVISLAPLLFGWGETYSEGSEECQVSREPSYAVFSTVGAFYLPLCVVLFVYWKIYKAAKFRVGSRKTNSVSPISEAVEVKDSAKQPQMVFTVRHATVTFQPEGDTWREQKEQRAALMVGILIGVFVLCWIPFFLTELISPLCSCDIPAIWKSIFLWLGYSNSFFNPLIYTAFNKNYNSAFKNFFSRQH
HTR5A ag ctr – counter-screen for OPRM1-OPRD1 agonists: human HTR5A agonism. P47898. HTR5A agonist assay, luminescence, cell-based. activation, % at 9.3 µM. hit rate 0.61% among 340,000; in the data active = activation mostly above about 9.5%, no sharp cut-off; inactive = mostly below about 7.6%
MC4R barr agon – activates human MC4R beta-arrestin recruitment | P32245 | U2OS MC4R beta-arrestin complementation, luminescence; percent of melanotan II response, DMSO zero | activation, % at 8.9 µM | hit rate 0.98% among 360,000;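 active = activation above a per-plate cutoff, the mean activation of sample wells on that plate plus 3 SD, cut at about 8% in these data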
OPRM1-OPRD1 inv – inverse agonist of human OPRM1-OPRD1 heterodimerization. inhibition, % at 9.3 µM. P35372+P41143. hit rate 0.21% among 340,000. cell-based MOR-DOR heterodimer luminescence, inverse agonism; in the data active = inhibition above about 22%, passing the limit was not always enough
MOR-DOR inv conf – confirmation of human OPRM1-OPRD1 heterodimerization inverse agonists | hit rate 20% among 580 | cells expressing OPRM1/OPRD1 heterodimer, luminescence | shares compounds with OPRM1-OPRD1 inv | inhibition, % at 9.3 µM | AID 504900; in the data active = inhibition above about 32%
HTR5A inv ctr2 – HTR5A inverse agonism, opioid heterodimer counter-screen. inhibition, % at 9.3 µM. AID 504914. shares compounds with OPRM1-OPRD1 inv. 580 tested, under 10 active. HTR5A-expressing cells, luminescence; call rule not given here
Large screens that a line does not name were inactive (follow-up assays come after a bar, where shown).

COc1ccc(CC2(CO)CCN(Cc3cc4ccccc4o3)CC2)cc1	none
CSCC[C@H](NC(=O)OC(C)(C)C)C(=O)N1CCC(C(=O)N[C@@H](C)C(=O)NC(C)c2ccccc2)CC1 (stereo partly drawn)	none
O=C(O)c1cc(S(=O)(=O)Nc2ccc3cn[nH]c3c2)ccc1O	none
Cc1ccccc1NC1(C#N)C(=O)Nc2ccccc21 (stereo not drawn)	OPRM1-OPRD1 inv 58.2 | MOR-DOR inv conf inactive | HTR5A inv ctr2 inactive
CCCCNc1c(-c2ccc(OC)c(SC(C)CC)c2)nc2ccc(Cl)cn12 (stereo not drawn)	none
CCOC(=O)c1ccc(NC(=O)N2CCN(c3ccccn3)CC2)cc1	none
O=C(CCN1C(=O)C2C3CCC(C3)C2C1=O)OCC(=O)c1cccc([N+](=O)[O-])c1 (stereo not drawn)	OPRM1-OPRD1 inv 61.8 | MOR-DOR inv conf inactive | HTR5A inv ctr2 inactive
COc1ccc(C2=NN(CN3C(=O)C(=O)c4ccccc43)C(c3ccc(C)cc3)C2)cc1 (stereo not drawn)	OPRM1-OPRD1 inv 47.0 | MOR-DOR inv conf inactive | HTR5A inv ctr2 inactive
Cc1nn(-c2ccccc2)nc1C(=O)Nc1nnc(C(F)(F)F)s1	none
COc1ccc(OCCn2c(C)c(/C=N/n3cnnc3)c3ccccc32)cc1	none
COc1ccc(/C=C/C(=O)NCc2ccc(F)cc2)cc1S(=O)(=O)N1CCOCC1	none
C=C(C)c1ccc(C(C)(C)NC(=O)NCc2ccco2)cc1	none
CC(=O)Nc1ccc(O)c(-c2nc3ccccc3s2)c1	OPRM1-OPRD1 inv 26.4 | MOR-DOR inv conf inactive | HTR5A inv ctr2 inactive
CC(C)(C)OC(=O)NCCc1nnc(SCc2ccccc2Cl)o1	none
Cc1cc(C)c(C)c(S(=O)(=O)N2CCC(C(=O)NNC(=O)c3ccccc3O)CC2)c1C	none
Cc1cc(Br)ccc1NC(=O)CNC(=O)CNc1cccc([N+](=O)[O-])c1	none
O=C(COC(=O)c1cccc(S(=O)(=O)N2CCCCC2)c1)NCc1ccccc1	none
Cc1ccc(NC(=S)NNc2ncc(C(F)(F)F)cc2Cl)cc1	OPRM1-OPRD1 inv 54.7 | MOR-DOR inv conf inactive | HTR5A inv ctr2 inactive
COc1cc(OC)cc(C(=O)NNC(=S)Nc2ccc(S(N)(=O)=O)cc2)c1	OPRM1-OPRD1 inv 34.0 | MOR-DOR inv conf inactive | HTR5A inv ctr2 inactive
COc1ccc2oc(C(=O)N3CCc4ccccc43)c(C)c2c1	none
O=C(O)c1cccc(N/N=C(\N=Nc2ccccc2)c2ccccc2)c1	none
O=C(CN1C(=O)C2C3CCC(C3)C2C1=O)OCC(=O)c1cccc([N+](=O)[O-])c1 (stereo not drawn)	HTR5A inv ag 34.8, OPRM1-OPRD1 inv 85.4 | MOR-DOR inv conf inactive | HTR5A inv ctr2 inactive
COc1cc([N+](=O)[O-])cc(/C=N/NC(=O)c2ccc(C)nc2)c1O	OPRM1-OPRD1 inv 21.8 | MOR-DOR inv conf inactive | HTR5A inv ctr2 inactive
CC(C)(CNc1ccc(C(F)(F)F)cc1[N+](=O)[O-])N1CCOCC1	none
NC(=S)c1cc2ccc(O)cc2oc1=O	OPRM1-OPRD1 inv 30.8 | MOR-DOR inv conf inactive | HTR5A inv ctr2 inactive
O=C1CC(NS(=O)(=O)c2cccnc2)CN1c1ccc(Cl)cc1 (stereo not drawn)	none
CN(C)c1ccc(-c2nnn(Cc3ccccc3Br)n2)cc1	none
CSCCC1NC(=S)N(Cc2ccccc2)C1=O (stereo not drawn)	OPRM1-OPRD1 inv 41.6 | MOR-DOR inv conf inactive | HTR5A inv ctr2 inactive
Cc1ccc(S(=O)(=O)NCCc2ccccc2)cc1	none
O=C(NCc1ccccc1)c1cc(C2CCCN(S(=O)(=O)c3cccs3)C2)on1 (stereo not drawn)	none (no result: MOR-DOR ag, HTR5A inv ag, HTR5A ag ctr, OPRM1-OPRD1 inv)
Cc1cc(C)n2nc(SC(C)C(=O)N3CCOCC3)nc2n1 (stereo not drawn)	OPRM1-OPRD1 inv 36.9 | MOR-DOR inv conf inactive | HTR5A inv ctr2 inactive
CCC(=O)OCCNc1cc(Sc2nc3ccccc3[nH]2)c2nonc2c1[N+](=O)[O-]	OPRM1-OPRD1 inv 43.0 | MOR-DOR inv conf inactive | HTR5A inv ctr2 inactive
CCOc1ccc(N(CC(=O)NCc2ccc(OC)cc2)C(=O)CCC(=O)Nc2nccs2)cc1	none
COc1cc(N)c(Cl)cc1C(=O)OCC(=O)NCc1cccs1	none
O=C1SCCN1N=Cc1ccc([N+](=O)[O-])o1	none
O=C(O)Cn1c(SCCOc2ccccc2)nc2ccccc21	none
O=C1N=C(c2ccccc2)S/C1=C\c1cccs1	OPRM1-OPRD1 inv 34.3 | MOR-DOR inv conf inactive | HTR5A inv ctr2 inactive
CC(=O)n1nc(-c2ccccc2)nc1NCc1cccs1	none
Cc1ccccc1-n1nnnc1SCC(=O)NC1CC1	none
CN1CCN(c2nc(-c3ccc(Cl)cc3)nc3ccccc23)CC1	none
O=C(c1sccc1Br)N1CCN(Cc2ccc3c(c2)OCO3)CC1	none
CC(C)c1ccc(NC2(C#N)C(=O)Nc3ccccc32)cc1 (stereo not drawn)	OPRM1-OPRD1 inv 58.9 | MOR-DOR inv conf inactive | HTR5A inv ctr2 inactive
COc1cccc(-c2cnc3c(NC(C)=O)cc(-c4cccc(C(=O)N(C)C)c4)cn23)c1	none (no result: MOR-DOR ag, HTR5A inv ag, HTR5A ag ctr, OPRM1-OPRD1 inv)
O=S1(=O)N=C(N=Nc2c(O)[nH]c3ccccc23)c2ccccc21	OPRM1-OPRD1 inv 24.6 | MOR-DOR inv conf inactive | HTR5A inv ctr2 inactive
O=[N+]([O-])c1c(NCCCO)cc(Sc2nc3ccccc3s2)c2nonc12	OPRM1-OPRD1 inv 34.6 | MOR-DOR inv conf inactive | HTR5A inv ctr2 inactive
Cc1ccc(NC(=S)NNc2ncc(C(F)(F)F)cc2Cl)c(C)c1	OPRM1-OPRD1 inv 49.4 | MOR-DOR inv conf inactive | HTR5A inv ctr2 inactive
O=C(O)c1ccccc1Nc1ccc([N+](=O)[O-])c2nonc12	none
COc1ccc(C(=O)N/N=C\C(C)=C\c2ccccc2)cc1OC	none
O=C(CCN1C(=O)C2C3CC(C(Br)C3Br)C2C1=O)OCC(=O)c1cccc([N+](=O)[O-])c1 (stereo not drawn)	OPRM1-OPRD1 inv 20.6 | MOR-DOR inv conf 38.2 | HTR5A inv ctr2 inactive
CC1(C)CC(=O)C(CSC(=O)c2ccccc2)C(=O)C1	none (no result: MOR-DOR ag, HTR5A inv ag, HTR5A ag ctr, OPRM1-OPRD1 inv)

Compound activity: PubChem, The Scripps Research Institute Molecular Screening Center
